Tests used:
Trypanothione reductase [1] = biological target: T1, Trypanothione reductase (Leishmania infantum, UniProt A4HSF7); test: Inhibition of HIS-tagged recombinant Leishmania infantum TryR oxidoreductase activity expressed in Escherichia coli in the presence of NADPH by spectrophotometry based DTNB-coupled assay
In short: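 HIS-tagged LiTryR was used in a DTNB-coupled assay at 26 °C. Buffer: 40 mM HEPES pH 7.5, 1 mM EDTA, 30 µM NADP+, 25 µM DTNB, 150 µM NADPH, 1.75% DMSO. Standard runs used 1 µM TS2 and 7 nM enzyme; cross-species runs used 50 µM TS2 and 0.5 nM enzyme. Started with NADPH + TS2; TNB read at 412 nm. Compounds were screened at 75 µM first. Three independent experiments.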

Trypanothione reductase [2] = biological target: T1, Trypanothione reductase; test: Disruption of HIS-FLAG-tagged recombinant Leishmania infantum TryR dimerization expressed in Escherichia coli Rossetta BL21 (DE3) cells incubated for 16 hrs by ELISA analysis
In short: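 400 nM HIS-FLAG-tagged LiTryR (co-purified with HIS-tagged LiTryR as heterodimer) incubated with compound (3.1–75 μM) in 50 mM Tris pH 8.0, 300 mM NaCl, 16 h, 37 °C with vigorous shaking; centrifuged, supernatant captured on α-FLAG plates, detected with HRP-α-HIS antibody and o-phenylenediamine, A490. Signal normalized to DMSO; IC50 by nonlinear regression; triplicate, three independent experiments.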

Leishmania infantum [3] = test: Antileishmanial activity against Leishmania infantum MCAN/ES/89/IPZ229/1/89 axenic amastigotes assessed as reduction in parasite viability treated for 24 hrs by PI staining based flow cytometry; type: functional, organism-based; settings: MCAN/ES/89/IPZ229/1/89, 24 h
In short: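 Axenic amastigotes were seeded from log-phase cultures at 10^5 parasites/mL in M199-based medium at pH 5.4. They were derived from promastigotes by 3 days at 37 °C. Compounds at 2.3–75 µM for 24 h at 37 °C. Viability read by propidium iodide flow cytometry. EC50 ± SE from three independent experiments, each in triplicate.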

[4] = Cytotoxicity against human HepG2 cells assessed as reduction in cell proliferation treated for 24 hrs by crystal violet staining based analysis; type: toxicity
[5] = Selectivity index, ratio of CC50 for human HepG2 cells to EC50 for Leishmania infantum MCAN/ES/89/IPZ229/1/89 axenic amastigotes; type: toxicity; settings: read-out: Ratio CC50/EC50
Leishmania infantum [6] = test: Antileishmanial activity against GFP-expressing Leishmania infantum intracellular amastigotes infected in human THP-1 derived macrophage cells assessed as reduction in parasite viability measured for 72 hrs by resazurin/alamar blue fluorometric assay; type: functional, organism-based
In short: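 Human THP-1-derived macrophages infected with GFP-expressing L. infantum amastigotes; compounds at 2.3–75 µM, infected cells monitored for 72 h. EC50 ± SE from three independent experiments.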

[7] = Cytotoxicity against human HepG2 cells assessed as reduction in cell proliferation measured after 72 hrs by crystal violet staining based analysis; type: toxicity
[8] = Selectivity index, ratio of CC50 for human HepG2 cells to EC50 for GFP-expressing Leishmania infantum intracellular amastigotes infected in human THP-1 derived macrophage cells; type: toxicity, cell-based; settings: read-out: Ratio CC50/EC50

T1 sequence (A4HSF7 whole entry): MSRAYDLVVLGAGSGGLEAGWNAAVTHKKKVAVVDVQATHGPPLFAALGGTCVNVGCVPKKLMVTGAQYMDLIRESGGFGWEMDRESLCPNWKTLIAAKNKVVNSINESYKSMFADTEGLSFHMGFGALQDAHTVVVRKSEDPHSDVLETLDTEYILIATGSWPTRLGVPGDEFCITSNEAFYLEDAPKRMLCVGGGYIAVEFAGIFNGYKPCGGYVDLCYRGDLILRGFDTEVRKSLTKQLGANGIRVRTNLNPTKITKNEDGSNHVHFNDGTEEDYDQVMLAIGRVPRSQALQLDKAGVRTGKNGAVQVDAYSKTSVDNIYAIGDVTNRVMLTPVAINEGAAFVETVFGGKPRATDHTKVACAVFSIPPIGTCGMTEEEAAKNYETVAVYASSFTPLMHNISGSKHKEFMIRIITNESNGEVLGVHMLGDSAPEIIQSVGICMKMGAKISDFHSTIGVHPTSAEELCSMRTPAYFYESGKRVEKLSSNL

| Structure (SMILES) | IC50 (Trypanothione reductase [1]) [µM] | IC50 (Trypanothione reductase [2]) [µM] | EC50 (Leishmania infantum [3]) [µM] | CC50 at 24 h [4] [µM] | selectivity ratio [5] | EC50 (Leishmania infantum [6]) [µM] | CC50 at 72 h [7] [µM] | selectivity ratio [8] |
| --- | --- | --- | --- | --- | --- | --- | --- | --- |
| C[n+]1nn(-c2ccc(-c3nc(-c4ccccc4)cs3)c(OCCN3CCNC3=O)c2)cc1CCCCN | 20.3 |  | 62.4 | > 75 | > 1.2 |  |  |  |
| CC[n+]1nn(-c2ccc(-c3nc(CCc4ccc(-c5ccccc5)cc4)cs3)c(OCCN3CCNC3=O)c2)cc1CCCCN |  | 56.9 | 14 | > 75 | > 5.6 | 10 | 63.8 | 6.4 |
| C[n+]1nn(-c2ccc(-c3nc(CCc4ccccc4)cs3)c(OCCC3CCNCC3)c2)cc1CCCCN | 2.2 |  | > 75 | > 75 | < 1 |  |  |  |
| C[n+]1nn(-c2ccc(-c3nc(CCc4ccccc4)cs3)c(OCCN3CCNC3=O)c2)cc1CCCN | 42 |  | > 75 | > 75 | < 1 |  |  |  |
| C[n+]1nn(-c2ccc(-c3nc(-c4ccccc4)c(-c4ccccc4)s3)c(OCCN3CCNC3=O)c2)cc1CCCCN | 3.9 |  | 12.9 | > 75 | > 5.8 | 73.8 | > 75 |  |
| NCCCCc1cn(-c2ccc(-c3nc(-c4ccccc4)c(-c4ccccc4)s3)c(OCCN3CCNC3=O)c2)nn1 |  |  |  |  |  | 24.2 | > 75 | > 3.1 |
| CCCCCCCCCCCCCCCCOP(=O)([O-])OCC[N+](C)(C)C [MILTEFOSINE] |  |  |  |  |  | 0.6 | > 75 | > 125 |

Now from value to compound, other results behind:

| IC50 (Trypanothione reductase [1]) [µM] | IC50 (Trypanothione reductase [2]) [µM] | Structure (SMILES) | EC50 (Leishmania infantum [3]) [µM] | CC50 at 24 h [4] [µM] | selectivity ratio [5] | EC50 (Leishmania infantum [6]) [µM] | CC50 at 72 h [7] [µM] | selectivity ratio [8] |
| --- | --- | --- | --- | --- | --- | --- | --- | --- |
| 4.2 | > 75 | C[n+]1nn(-c2ccc(-c3nc(-c4ccc(Oc5ccccc5)cc4)c(-c4ccccc4)s3)c(OCCN3CCNC3=O)c2)cc1CCCCN | 12.2 | > 75 | > 6.1 | 15 | 42.6 | 2.8 |
| 2.1 | > 75 | C[n+]1nn(-c2ccc(-c3nc(CCc4ccccc4)cs3)c(OCC3CCNCC3)c2)cc1CCCCN | 28.4 | > 75 | > 2.6 |  |  |  |
| 4 | > 75 | C[n+]1nn(-c2ccc(-c3nc(-c4ccc(-c5ccccc5)cc4)c(-c4ccccc4)s3)c(OCCN3CCNC3=O)c2)cc1CCCCN | 6.4 | > 75 | > 12.3 | 14.1 | 34.5 | 2.4 |
| 5.4 | > 75 | C[n+]1nn(-c2ccc(-c3nc(CCC4Cc5ccccc5O4)cs3)c(OCCN3CCNC3=O)c2)cc1CCCCN (stereo not given) | > 75 | > 75 | < 1 |  |  |  |
| 5.5 | > 75 | COc1cc(-n2cc(CCCCN)[n+](C)n2)ccc1-c1nc(CCc2ccc(-c3ccccc3)cc2)cs1 | 7.6 | 35.9 | 4.7 |  |  |  |
| 7.8 | > 75 | C[n+]1nn(-c2ccc(-c3nc(CCc4ccc(Oc5ccccc5)cc4)c(-c4ccccc4)s3)c(OCCN3CCNC3=O)c2)cc1CCCCN | 8.9 | 35.2 | 4 |  |  |  |
| 6.8 | > 75 | C[n+]1nn(-c2ccc(-c3nc(CCc4ccc(-c5ccccc5)cc4)c(-c4ccccc4)s3)c(OCCN3CCNC3=O)c2)cc1CCCCN | 6 | 46.5 | 7.8 | 24.2 | 54.5 | 2.2 |
| 18.3 | > 75 | COc1cc(-n2cc(CCCCN)[n+](C)n2)ccc1-c1nc(CCc2ccccc2)cs1 | 20 | > 75 | > 3.8 |  |  |  |
